Measurements as given in ChEMBL document CHEMBL4425098, “Thiolactomycin-Based Inhibitors of Bacterial β-Ketoacyl-ACP Synthases with in Vivo Activity” (J Med Chem, 2016).
≈ marks a conversion by molar mass, not a printed value. Calls of active or inactive are those of the source. The calls are words filed in the database; no cut-off is given here.

Assays:
Klebsiella pneumoniae [1] = assay: Antibacterial activity against Klebsiella pneumoniae KPC2ST258 after 18 to 24 hrs by Alamar blue dye-based colorimetric assay; assay type: functional, organism-based
Klebsiella pneumoniae [2] = assay: Antibacterial activity against Klebsiella pneumoniae KPC2ST258 infected in Swiss Webster mouse assessed as survival time at 100 mg/kg, sc administered 1, 12 and 24 hrs post infection measured every 12 hrs for 7 days; assay type: functional
Outline: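 K. pneumoniae KPC2ST258 was given IP as 5×10⁶ cfu in BHI broth. Drugs in saline/PEG400/ethanol (40/20/40) were injected SC at 100 mg/kg/inj at 1, 12 and 24 h post infection. Mice were checked every 12 h for 7 days, n=8–10 per group. Average survival time was compared with vehicle by one-tailed t test.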

[3] = tested on: Mycobacterium tuberculosis; assay: Antibacterial activity against Mycobacterium tuberculosis H37Rv after 6 days by Alamar blue dye-based colorimetric assay; assay type: functional; settings: 144 h
Outline: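 M. tuberculosis H37Rv grown to early-mid log phase in Middlebrook 7H9 with 10% OADC and 0.05% Tween 80, added to 1:2 serial compound dilutions, and grown for 6 days at 37°C. Alamar blue then added for a further 24 h. MIC taken as the concentration preventing visible growth and Alamar blue reduction in all replicates.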

Francisella tularensis = assay: Antibacterial activity against Francisella tularensis LVS after 18 to 24 hrs by Alamar blue dye-based colorimetric assay; assay type: functional
Staphylococcus aureus [4] = assay: Antibacterial activity against methicillin-sensitive Staphylococcus aureus RN4220 after 18 to 24 hrs by Alamar blue dye-based colorimetric assay; assay type: functional
Outline: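 Two-fold serial dilutions from 512 down to 0.25 μg/mL in CAMHB (microbroth dilution); incubated 37 °C for 18–24 h, then Alamar Blue added for a further 4 h. Absorbance read at 570 and 600 nm; percent growth reduction plotted against concentration, MIC90 from non-linear regression; growth and MICs confirmed by optical density.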

Staphylococcus aureus [5] = assay: Antibacterial activity against methicillin-resistant Staphylococcus aureus BAA 1762 after 18 to 24 hrs by Alamar blue dye-based colorimetric assay; assay type: functional
Yersinia pestis = assay: Antibacterial activity against Yersinia pestis A1122 after 18 to 24 hrs by Alamar blue dye-based colorimetric assay; assay type: functional
[6] = tested on: Mycobacterium tuberculosis; assay: Binding affinity to Mycobacterium tuberculosis wild type FabB expressed in Mycobacterium smegmatis MC2 155 by WaterLOGSY-based competition assay
[7] = tested on: Burkholderia pseudomallei; assay: Antibacterial activity against Burkholderia pseudomallei after 18 to 24 hrs by Alamar blue dye-based colorimetric assay; assay type: functional
[8] = target: T1, 3-oxoacyl-[acyl-carrier-protein] synthase 2 (Staphylococcus aureus, UniProt Q5TKS0); assay: Binding affinity to Staphylococcus aureus wild type FabF expressed in Escherichia coli BL21 (DE3) PlysS cells by intrinsic tryptophan fluorescence quenching-based fluorimetric method
T1 sequence (Q5TKS0 whole entry): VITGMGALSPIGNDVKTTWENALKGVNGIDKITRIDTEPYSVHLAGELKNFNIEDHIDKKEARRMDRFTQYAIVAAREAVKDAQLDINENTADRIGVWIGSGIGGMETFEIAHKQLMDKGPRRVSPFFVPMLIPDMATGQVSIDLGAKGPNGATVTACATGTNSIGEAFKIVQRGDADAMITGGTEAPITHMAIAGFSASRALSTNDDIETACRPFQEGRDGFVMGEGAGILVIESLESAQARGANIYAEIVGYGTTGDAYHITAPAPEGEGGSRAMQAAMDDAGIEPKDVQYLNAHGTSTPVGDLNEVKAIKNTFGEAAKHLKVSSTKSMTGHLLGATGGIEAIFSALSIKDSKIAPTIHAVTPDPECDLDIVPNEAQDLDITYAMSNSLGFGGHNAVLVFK

[9] = target: 3-oxoacyl-[acyl-carrier-protein] synthase 2 (Staphylococcus aureus, UniProt Q5TKS0, C165Q); assay: Binding affinity to Staphylococcus aureus FabF C165Q mutant expressed in Escherichia coli BL21 (DE3) PlysS cells by intrinsic tryptophan fluorescence quenching-based fluorimetric method
Outline: (§1)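 Kd by quenching of intrinsic tryptophan fluorescence (excitation 280 nm, emission 337 nm). Inhibitor stocks in DMSO or buffer were titrated into 1 μM His-tag-purified enzyme in 50 mM Tris-HCl, 150 mM NaCl, 1 mM DTT, pH 8.5. mtFabB was expressed in M. smegmatis MC²155; saFabF was expressed in E. coli BL21(DE3) pLysS.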

Staphylococcus aureus [10] = assay: Antibacterial activity against methicillin-resistant Staphylococcus aureus BAA 1762 infected in Swiss Webster mouse assessed as increase in survival rate at 100 mg/kg, sc administered 1 and 25 hrs post infection measured twice a day for 5 days relative to vehicle-treated control; assay type: functional, organism-based
Outline: (§2)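 Mice made neutropenic with cyclophosphamide 4 days and 1 day before infection. MRSA BAA 1762 was given IP as 0.5 mL of 5×10⁷ cells/mL in BHI. Analogues in water/ethanol, or vancomycin in water, were dosed SC at 100 mg/kg/inj at 1 and 25 h post infection. Survival was checked every 12 h for 5 days, n=6–7 per group. Average survival time was compared with vehicle by one-tailed t test.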

Staphylococcus aureus [11] = assay: Antibacterial activity against methicillin-resistant Staphylococcus aureus BAA 1762 infected in Swiss Webster mouse assessed as survival time at 100 mg/kg, sc administered 1 and 25 hrs post infection measured twice a day for 5 days; assay type: functional; outline: as §2
Staphylococcus aureus [12] = assay: Antibacterial activity against methicillin-resistant Staphylococcus aureus BAA 1762 infected in sc dosed Swiss Webster mouse assessed as increase in survival rate administered 1 and 25 hrs post infection measured twice a day for 5 days; assay type: functional; settings: BAA 1762, sc; outline: as §2
[13] = Binding affinity to Mycobacterium tuberculosis wild type FabB expressed in Mycobacterium smegmatis MC2 155 by intrinsic tryptophan fluorescence quenching-based fluorimetric method; outline: as §1

Molecule	MIC (Klebsiella pneumoniae [1]) [µg/mL]	MSD (Klebsiella pneumoniae [2]) [days]	MIC90 [3] [µg/mL]	MIC90 (Francisella tularensis) [µg/mL]	MIC90 (Staphylococcus aureus [4]) [µg/mL]	MIC90 (Staphylococcus aureus [5]) [µg/mL]	MIC90 (Yersinia pestis) [µg/mL]	Activity [6]	Activity [7]	Kd [8] [µM]	Kd [9] [µM]	Activity (Staphylococcus aureus [10])	MIC [7] [µg/mL]	MSD (Staphylococcus aureus [11]) [days]	ED50 (Staphylococcus aureus [12]) [mg/kg]	Ki [13] [µM]
GENTAMICIN	< 1	6.2														
C=C/C(C)=C/[C@@]1(C)SC(=O)C=C1O			> 100	124 (≈ 632 µM)	150 (≈ 764 µM)	100 (≈ 509 µM)	250 (≈ 1270 µM)	inactive	inactive							
C=C/C(C)=C/[C@@]1(C)SC(=O)C(CCCCc2ccc(-c3ccccc3)cc2)=C1O			12.5 (≈ 30.9 µM)	1.9 (≈ 4.7 µM)	16 (≈ 39.5 µM)	25 (≈ 61.8 µM)	> 250			131						
C=C/C(C)=C/[C@@]1(C)SC(=O)C(C(=O)CCCCCc2ccc(-c3ccccc3)cc2)=C1O			50 (≈ 112 µM)	0.21 (≈ 0.47 µM)	0.5 (≈ 1.12 µM)	1 (≈ 2.24 µM)	> 250		inactive	35.2	33	Active				
C=C/C(C)=C/[C@@]1(C)SC(=O)C(CCc2ccc(Cl)cc2)=C1O			100 (≈ 299 µM)	3.1 (≈ 9.26 µM)	64 (≈ 191 µM)	100 (≈ 299 µM)	> 250		inactive							
C=C/C(C)=C/[C@@]1(C)SC(=O)C(C(=O)CCCCCN=[N+]=[N-])=C1O					16 (≈ 47.7 µM)	16 (≈ 47.7 µM)										
C=C/C(C)=C/[C@@]1(C)SC(=O)C(C(=O)c2ccccc2C(=O)O)=C1O			50 (≈ 145 µM)	15.9 (≈ 46.2 µM)	32 (≈ 92.9 µM)	32 (≈ 92.9 µM)	> 250		inactive							
C=C/C(C)=C/[C@@]1(C)SC(=O)C(CCc2ccc(C)cc2)=C1O				3.4 (≈ 10.8 µM)	> 64	> 100	> 250									
C=C/C(C)=C/[C@@]1(C)SC(=O)C(C(C)=O)=C1O		4.6	12.5 (≈ 52.5 µM)	8.8 (≈ 36.9 µM)	64 (≈ 269 µM)	32 (≈ 134 µM)	> 250		inactive	14.2	11.9	Active				
C=C/C(C)=C/[C@@]1(C)SC(=O)C(CC)=C1O			2.5 (≈ 11.1 µM)	6.9 (≈ 30.8 µM)	150 (≈ 669 µM)	125 (≈ 557 µM)	145 (≈ 646 µM)						32 (≈ 143 µM)			
C=C/C(C)=C/[C@@]1(C)SC(=O)C=C1OCC(=O)NCCN=[N+]=[N-]			> 100	39 (≈ 121 µM)	> 64	> 64		inactive								
C=C/C(C)=C/[C@@]1(C)SC(=O)C(C(=O)OC)=C1O			100 (≈ 393 µM)	58.2 (≈ 229 µM)	> 64	> 64	> 250		inactive							
CN[C@H](CC(C)C)C(=O)N[C@H]1C(=O)N[C@@H](CC(N)=O)C(=O)N[C@H]2C(=O)N[C@H]3C(=O)N[C@H](C(=O)N[C@H](C(=O)O)c4cc(O)cc(O)c4-c4cc3ccc4O)[C@H](O)c3ccc(c(Cl)c3)Oc3cc2cc(c3O[C@@H]2O[C@H](CO)[C@@H](O)[C@H](O)[C@H]2O[C@H]2C[C@](C)(N)[C@H](O)[C@H](C)O2)Oc2ccc(cc2Cl)[C@H]1O [VANCOMYCIN]														5	< 30	
C=C/C(C)=C/[C@@]1(C)SC(=O)C=C1OCC(=O)NCCn1cc(CNC(=O)c2ccc(NS(=O)(=O)c3ccc(F)cc3)cc2)nn1			> 100	> 256	> 64	> 64		inactive								
C=C/C(C)=C/[C@@]1(C)SC(=O)C=C1OCC(=O)NCCn1cc(CNC(=O)[C@H](O)C(C)(C)CO)nn1			100 (≈ 197 µM)	159 (≈ 313 µM)	> 64	> 64		inactive								
C=C/C(C)=C/[C@@]1(C)SC(=O)C(C(=O)CCCCCCCCCCCCCCC)=C1O			100 (≈ 230 µM)	3.9 (≈ 8.97 µM)	0.5 (≈ 1.15 µM)	1 (≈ 2.3 µM)	> 250		inactive	> 200						
C=C/C(C)=C/[C@@]1(C)SC(=O)C(CCCCc2ccc(Cl)cc2)=C1O			100 (≈ 276 µM)	1.7 (≈ 4.68 µM)	64 (≈ 176 µM)	50 (≈ 138 µM)	> 250									
C=C/C(C)=C/[C@@]1(C)SC(=O)C(CCCCc2ccc(Br)cc2)=C1O			12.5 (≈ 30.7 µM)	2.2 (≈ 5.4 µM)	32 (≈ 78.6 µM)	50 (≈ 123 µM)	> 250			92						
C=C/C(C)=C/[C@@]1(C)SC(=O)C(CCCCN=[N+]=[N-])=C1O			100 (≈ 341 µM)	15.3 (≈ 52.1 µM)	> 64	> 100	> 250			107						
C=C/C(C)=C/[C@@]1(C)SC(=O)C(CCCCn2cc(CNC(=O)c3ccc(NS(=O)(=O)c4ccc(F)cc4)cc3)nn2)=C1O			100 (≈ 160 µM)	250 (≈ 400 µM)	> 64	> 100	> 250									
C=C/C(C)=C/[C@@]1(C)SC(=O)C(CCCCn2cc(CNC(=O)[C@H](O)C(C)(C)CO)nn2)=C1O			> 100	250 (≈ 522 µM)	> 64	> 100	> 250									
C=C/C(C)=C/[C@@]1(C)SC(=O)C(CCCN=[N+]=[N-])=C1O			100 (≈ 358 µM)	23.6 (≈ 84.5 µM)	> 64	> 100	> 250									
C=C/C(C)=C/[C@@]1(C)SC(=O)C(CCC)=C1O			25 (≈ 105 µM)	25.8 (≈ 108 µM)	> 200	> 200	> 250		inactive							
C=C/C(C)=C/[C@@]1(C)SC(=O)C(CCCCc2ccc(F)cc2)=C1O			> 100	3.1 (≈ 8.95 µM)	> 64	75 (≈ 216 µM)	> 250		inactive							
C=C/C(C)=C/[C@@]1(C)SC(=O)C(C(=O)CCC)=C1O			100 (≈ 375 µM)	1.8 (≈ 6.76 µM)	16 (≈ 60.1 µM)	32 (≈ 120 µM)	> 250		inactive							
C=C/C(C)=C/[C@@]1(C)SC(=O)C(C(=O)C(F)(F)F)=C1O		5.1	100 (≈ 342 µM)	98.1 (≈ 336 µM)	> 64	64 (≈ 219 µM)	> 250		inactive	58.4	56.2			3	125	
C=C/C(C)=C/[C@@]1(C)SC(=O)C=C1OCC(=O)NCCNC(=O)OC(C)(C)C			> 100	54 (≈ 136 µM)	> 64	> 64		inactive								> 200
